Assays:
HL-60 = assay: Inhibition of chymotrypsin-like activity of purified human 20S proteasome in HL60 cells using N-succinyl-Leu-Leu-Val-Tyr-AMC as substrate pre-incubated for 10 mins by fluorimetric assay; assay type: cell-based
Summary of the method: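 Enzyme source was a proteasome fraction isolated from HL-60 human leukemia cells. […] Activity is reported as ED50 in μM.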

HT-29 [1] = assay: Cytotoxicity against human HT-29 cells after 3 days by sulforhodamine B assay; assay type: functional; settings: read-out: ED50 (the source's name)
HT-29 [2] = assay: Induction of apoptosis in human HT-29 cells assessed reduction of mitochondrial membrane potential after 2 hrs by using JC1 staining by fluorescence cell-based assay; assay type: functional; settings: HT-29, 2 h, read-out: ED50 (the source's name)

Row | EC50 (HT-29 [2]) [µM] | Structure (SMILES) | ED50 (HL-60) [µM] | EC50 (HT-29 [1]; Homo sapiens, HT-29, 72 h) [µM] | EC50 (HT-29 [1]) [µM]
1 |  | O=C1C[C@@H](c2ccccc2)Oc2c(Cc3ccccc3O)c(O)c(Cc3cc(Cc4cc(Cc5ccccc5O)ccc4O)ccc3O)c(O)c21 [SARMENTOSUMIN B] | > 20 | > 20 | 
2 |  | O=C1C[C@@H](c2ccccc2)Oc2c(Cc3cc(Cc4ccccc4O)ccc3O)c(O)c(Cc3cc(Cc4cc(Cc5ccccc5O)ccc4O)ccc3O)c(O)c21 [SARMENTOSUMIN D] | > 20 | > 20 | 
3 | 2.5 | O=C1C[C@@H](c2ccccc2)Oc2c(Cc3ccccc3O)c(O)c(Cc3cc(Cc4cc(Cc5cc(Cc6ccccc6O)ccc5O)ccc4O)ccc3O)c(O)c21 [SARMENTOSUMIN C] | > 20 | > 20 | 
4 | 13.6 | COc1cc(O)c2c(c1Cc1ccccc1O)O[C@H](c1ccccc1)CC2=O | > 20 | > 20 | 
5 |  | CC(C)C[C@H](NC(=O)[C@H](Cc1ccccc1)NC(=O)c1cnccn1)B(O)O [BORTEZOMIB] |  | > 20 | 
6 |  | CC(=O)O[C@H]1C(=O)[C@@]2(C)[C@H]([C@H](OC(=O)c3ccccc3)[C@]3(O)C[C@H](OC(=O)[C@H](O)[C@@H](NC(=O)c4ccccc4)c4ccccc4)C(C)=C1C3(C)C)[C@]1(OC(C)=O)CO[C@@H]1C[C@@H]2O [PACLITAXEL] |  | 0.006 | 
7 | 1.6 | COc1c(Cc2ccccc2O)c(O)c2c(c1Cc1ccccc1O)O[C@H](c1ccccc1)CC2=O | 3.45 | > 20 | 
8 |  | O=C1C[C@@H](c2ccccc2)Oc2c(Cc3cc(Cc4cc(Cc5ccccc5O)ccc4O)ccc3O)c(O)c(Cc3ccccc3O)c(O)c21 [SARMENTOSUMIN A] | > 20 | > 20 | 
9 |  | O=C1C[C@@H](c2ccccc2)Oc2c(Cc3ccccc3O)c(O)c(Cc3ccccc3O)c(O)c21 [DICHAMANETIN] | > 20 |  | > 20
10 |  | O=C1C[C@@H](c2ccccc2)Oc2cc(O)cc(O)c21 [PINOCEMBRIN] | 2.87 | > 20 | 
11 | 4.6 | CC(C)CNC(=O)/C=C/C=C/CCCCc1ccc2c(c1)OCO2 [PIPERCALLOSINE] | > 20 | > 20 | 
12 |  | O=C1C[C@@H](c2ccccc2)Oc2cc(O)c(Cc3ccccc3O)c(O)c21 [ISOCHAMANETIN] | > 20 | > 20 | 
